# Shown are actives, neighbours in structure and some others; about 1.8% of the full set was active somewhere.
# NPY Y2 blocker: NPY-Y2 (human) receptor antagonism. P49146. NPY-Y2 expressing cells, antagonist mode. inhibition, % at 2.7 µM. 140,000 compounds, 0.99% hits. AID 793
# Target sequence (P49146 whole entry, looked up): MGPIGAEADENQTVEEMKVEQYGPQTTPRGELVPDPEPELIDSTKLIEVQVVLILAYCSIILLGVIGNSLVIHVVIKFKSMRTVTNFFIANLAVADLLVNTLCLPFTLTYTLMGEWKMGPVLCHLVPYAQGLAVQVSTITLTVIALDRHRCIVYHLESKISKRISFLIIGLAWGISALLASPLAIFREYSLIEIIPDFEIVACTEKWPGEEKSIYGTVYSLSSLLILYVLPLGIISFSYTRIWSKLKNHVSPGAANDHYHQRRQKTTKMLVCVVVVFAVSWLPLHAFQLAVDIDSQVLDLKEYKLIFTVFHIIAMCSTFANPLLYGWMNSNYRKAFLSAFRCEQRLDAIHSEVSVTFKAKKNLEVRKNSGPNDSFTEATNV
# NPY-Y1 antag: antagonists of human neuropeptide Y receptor Y1; P25929; HEK293-CNG Y1 cells, membrane potential fluorescence; NPY at EC95, then isoproterenol; inhibition, % at 3.6 µM; 200,000 compounds, 1% hits;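 active = inhibition above the campaign mean inhibition of all tested compounds plus 3 SD, cut at about 20% in these data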
#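 Material: HEK293 cells with Y1 receptor plus CNG channel; times: compound incubation 1 h at room temperature, readout 45 min post-stimulation; signal: fluorescence, membrane potential probe; read-out basis: fluorescence ratio normalized to % inhibition between controls; benchmarks: full-block control isoproterenol-only wells, zero-block control NPY plus isoproterenol wells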
# NPY-Y1 PAM-ag: human NPY-Y1 potentiation or agonism, primary screen | P25929 | NPY-Y1 expressing cells, potentiator/agonist activation | 220,000 compounds, 0.37% hits | activation, % at 3.6 µM; in the data active = activation above about 33%, passing the limit was not always enough;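 also: cells stimulated with NPY at EC10 then isoproterenol at EC100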
# NPY2 pot ag: potentiates or activates human NPY-Y2 receptor; P49146; cells expressing NPY-Y2, potentiator/agonist read-out; activation, % at 3.6 µM; 220,000 compounds, 0.45% hits; in the data active = activation above about 27%;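 also: cells stimulated with NPY near EC25 plus isoproterenol at EC100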
# NPY-Y1 ant conf: confirmation of human neuropeptide Y receptor Y1 antagonists. shares compounds with NPY-Y1 antag. 1,200 compounds, 21% hits. AID 1254. HEK293-CNG NPY-Y1, membrane potential fluorescence, cAMP; NPY challenge against isoproterenol-raised cAMP. inhibition, % at 3.6 µM; in the data active = inhibition above about 20%
# NPY-Y2 antag ct: human NPY-Y2 antagonism in NPY-Y1 counter-screen | shares compounds with NPY-Y1 antag | inhibition, % at 3.6 µM | AID 1255 | HEK293 NPY-Y2 CNG membrane potential fluorescence; cells given NPY, then isoproterenol | 1,200 compounds, 28% hits
# Hits are given with their value; i = inactive; nt = no result shown. Rule as the data show it, unless noted: active = inhibition above about 17%; inactive = the rest.
SMILES,NPY Y2 blocker,NPY-Y1 antag,NPY-Y1 PAM-ag,NPY2 pot ag,NPY-Y1 ant conf,NPY-Y2 antag ct
COc1ccc(N2CCN(C(c3cccc(OC)c3OC)c3nnnn3C3CCCC3)CC2)cc1 (stereo not given),i,23,i,i,22,i
CCn1nnc(-c2ccccc2NC(=O)c2cccc(-n3cnnn3)c2)n1,i,i,i,i,nt,nt
CC(=O)/C=C1\N(C)c2ccc(C)cc2C1(C)C,nt,i,i,i,nt,nt
O=C(c1nc2ccccn2c1CN1CCCC(OCc2ccccc2)C1)N1CCCC1 (stereo not given),nt,23.7,i,i,i,i
C=CCNC(=S)N/N=C/c1ccc(C(C)(C)C)cc1,nt,23,i,i,i,i
CCC1(C(=O)c2ccccc2)C(c2ccc([N+](=O)[O-])cc2)C1(C(=O)OC)C(=O)OC (stereo not given),i,22,i,i,i,i
CC(C)CC(c1nnnn1C1CCCC1)N1CCN(c2ccccc2F)CC1 (stereo not given),i,27,i,i,24,i
CCc1cccc(CC)c1NC(=O)C(NS(=O)(=O)c1cccs1)c1ccccc1 (stereo not given),i,23.3,i,i,22.7,i
O=C(NNS(=O)(=O)c1ccccc1F)c1sccc1-n1cccc1,nt,i,i,i,nt,nt
O=C(CSc1nnc(COc2ccccc2)n1Cc1ccco1)c1ccc(F)cc1,i,20,i,i,i,i
CC(C)CN1CCN(Cc2cccn2-c2ccc(Cl)cn2)CC1CCO (stereo not given),nt,32.6,i,i,i,i
COc1ccc(C(=O)C2CCCN(Cc3cccn3-c3ccc(Cl)cn3)C2)c(OC)c1 (stereo not given),nt,50.2,i,i,29.1,31.5
OCCNCc1cc(Br)ccc1OCc1ccc(Cl)cc1,i,24,i,i,i,i
c1ccc2c(c1)OCC(c1nnc3sc(-c4ccc5c(c4)OCO5)nn13)O2 (stereo not given),i,i,i,i,nt,nt
CN(C)C(=O)C1C2NC(=S)N(c3ccccc3)C1(C)Oc1ccccc12 (stereo not given),nt,i,i,i,nt,nt
O=C(NCc1cn2ccsc2n1)c1cccc(C(F)(F)F)c1,i,i,i,i,nt,nt
COc1ccc2c(c1)C(C)=CC(C)(C)N2C(=O)CSc1nnc(-c2ccc(C)cc2)o1,i,23,i,i,i,i
CCCCNC(=O)CN1C(=O)NC2(CCCc3ccccc32)C1=O (stereo not given),i,25.1,i,i,i,i
CS(=O)(=O)N(CC(=O)NCCSCc1cccc(Cl)c1)c1ccc2c(c1)OCO2,i,i,i,i,nt,nt
c1cn2c(Nc3ccc4c(c3)OCCO4)c(-c3ccc(N4CCOCC4)cc3)nc2cn1,nt,nt,i,i,nt,nt
C/C(=N/OC(=O)c1ccccc1)c1oc(C)nc1C,nt,nt,i,i,nt,nt
COc1ccc(N(C)S(=O)(=O)c2cccc(C(=O)NC3CCC(C)CC3)c2)cc1 (stereo not given),nt,46,i,i,27,i
Fc1ccc(Nc2c3c(nc4ccccc24)CCC3)cc1,nt,23,i,i,i,i
CC(=O)Oc1c(C(=O)c2nnc(C)o2)c(=O)n(C)c2ccccc12,i,i,i,i,nt,nt
CCOC(=O)C1(CCCc2ccccc2)CCN(C2CCSCC2)CC1,nt,51.5,i,i,29.1,i
SMILES,NPY Y2 blocker,NPY-Y1 antag,NPY-Y1 PAM-ag,NPY2 pot ag,NPY-Y1 ant conf,NPY-Y2 antag ct
COc1ccccc1-c1cc(C(F)(F)F)nc(S(C)(=O)=O)n1,i,i,i,i,nt,nt
O=C(CCc1ccc(Oc2cc([N+](=O)[O-])cc([N+](=O)[O-])c2)cc1)N1CCCCC1,i,i,i,i,nt,nt
CN(C)C(=O)CSc1nc(-c2ccccc2)nc2c1CCCC2,i,i,i,i,nt,nt
COc1ccc(-n2cc(CNCCCn3ccnc3)c(-c3cccc(F)c3)n2)cc1,nt,22.2,i,i,i,i
O=C(O)c1ccccc1N(Cc1ccccc1)C(=O)CO/N=C/c1ccccc1,i,22,i,i,i,i
CCN(CCCNC(=O)c1cn(CC)c2ccc(S(=O)(=O)N(C)C)cc2c1=O)c1cccc(C)c1,i,35.2,i,i,56.7,72.2
N#Cc1nc(-c2ccco2)oc1N1CCOCC1,i,i,i,i,nt,nt
COc1ccc(C(=O)c2coc3ccc(O)c(CN4CCCC4)c23)cc1,i,21,i,i,i,21
COc1ccc(CCNS(=O)(=O)c2ccc(OC)cc2)cc1,i,23,i,i,i,i
CCN1/C(=C2\OC(=S)N(C)C2=O)C=Cc2ccccc21,nt,i,i,i,nt,nt
COCCN(CC(=O)NCC1CCCO1)C(=O)CCC(=O)Nc1ccccn1 (stereo not given),nt,i,i,i,nt,nt
NS(=O)(=O)c1ccc(N=Nc2c(O)ccc3ccccc23)cc1,nt,i,i,i,nt,nt
Cc1c(C(=O)NN2CCCCC2)nn(-c2ccc(Cl)cc2Cl)c1-c1ccc(I)cc1,nt,i,i,i,nt,nt
O=C(N/N=C/c1ccccc1OC(=O)c1ccc2c(c1)OCO2)c1cccc(F)c1,i,21,i,i,i,i
CN(Cc1ccccc1)S(=O)(=O)c1ccc(Cl)c(C(=O)NCCc2ccccn2)c1,nt,i,i,i,nt,nt
N#Cc1c(N)nc2c(c1-c1ccc(F)cc1)c(=O)nc1sccn12,nt,46.7,i,i,i,i
O=C(NC1CCSC1=O)C1CCCCC1 (stereo not given),nt,i,i,i,nt,nt
Cc1ccc(-n2cc(CN3CCN(Cc4nccn4C)CC3)c(-c3ccc(F)cc3)n2)cc1,nt,31.0,i,i,i,18.7
Cc1ccc(NC(=O)COC(=O)c2ccc(OCc3c(C)noc3C)cc2)cc1S(=O)(=O)N1CCOCC1,i,i,i,i,nt,nt
Cc1ccc(NC(=S)NNC(=S)Nc2ccc(C)cc2C)cc1,nt,22,i,i,i,17
COc1ccc(-c2cc(C(F)(F)F)n3nc(C(=O)NCc4ccco4)cc3n2)cc1,i,24,i,i,i,i
Cn1cnnc1SCC(=O)c1cc2ccccc2o1,nt,63.1,i,i,i,i
COCCN(C(=O)CC1C(=O)NCCN1Cc1ccc(-c2ccccc2)cc1)C(C)C (stereo not given),nt,i,i,i,nt,nt
Cc1ccc(F)cc1CNC(=O)c1cc(COc2ccc3ncccc3c2)on1,nt,i,i,i,nt,nt
CCN1CCN(c2oc(/C=C/c3ccccc3)nc2C#N)CC1,nt,nt,i,i,nt,nt
Cc1cc(NC(=O)c2cc3n(n2)C(C(F)(F)F)CC(c2ccc(Cl)c(Cl)c2)N3)no1 (stereo not given),i,21,i,i,i,i

# Compound activity (PubChem BioAssay)
